One data set relates to Hepatocyte. The experiment in a line: Induction of CYP3A4 mRNA expression in human hepatocytes at 0.01 to 1 uM after 3 days by qRT-PCR analysis. In kind it is ADME, cell-based. As to conditions: 72 h. The essentials: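 Plateable human hepatocytes exposed to 0.01, 0.1 and 1.0 μM. CYP1A2, CYP2B6 and CYP3A4 induction read as both mRNA expression and enzyme activity.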
On the technique in general: Real-time PCR tracks product formation cycle by cycle.

Data set [1] concerns the target T1, 5-hydroxytryptamine receptor 1A (Homo sapiens) (UniProt P08908).
T1 sequence (whole entry): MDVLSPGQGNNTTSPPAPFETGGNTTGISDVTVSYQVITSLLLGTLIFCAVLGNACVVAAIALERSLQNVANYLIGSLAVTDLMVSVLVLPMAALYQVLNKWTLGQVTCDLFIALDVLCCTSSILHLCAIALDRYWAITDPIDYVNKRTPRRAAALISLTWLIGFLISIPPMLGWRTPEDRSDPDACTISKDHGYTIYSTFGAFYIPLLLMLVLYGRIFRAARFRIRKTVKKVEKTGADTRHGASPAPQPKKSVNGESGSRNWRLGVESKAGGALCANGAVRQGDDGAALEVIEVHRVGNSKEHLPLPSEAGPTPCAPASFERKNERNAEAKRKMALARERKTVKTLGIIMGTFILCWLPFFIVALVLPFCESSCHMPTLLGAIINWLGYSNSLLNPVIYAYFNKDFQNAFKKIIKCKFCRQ
The experiment in a line: Displacement of [3H]-8-OH-DPAT from recombinant human 5-HT1A receptor expressed in HEK293 EBNA cell membranes after 120 mins by microbeta scintillation counting analysis. (In general: Displacement assays read how much labelled ligand stays bound in the presence of the test substance.)

Data set [2] is described as follows: Clearance in Beagle dog at 3 mg/kg, iv. In kind it is ADME, organism-based, Canis lupus familiaris. The note with it: in vivo.
In another data set the test system is Salmonella typhimurium. The experiment in a line: Mutagenicity in Salmonella typhimurium TA1537 in absence of metabolic activation. In kind it is toxicity. The note with it: salmonella enterica subsp. enterica serovar typhimurium.

Each structure is given as a SMILES string. Active and inactive are the calls of the source. The calls are words filed in the database; no cut-off is given here.

The clearance is a measure of how efficiently the substance is removed, as volume per time. A low value points to inefficient removal.

For `COc1ccc2c(c1)c(CN1CCN(C)CC1)cn2S(=O)(=O)c1ccccc1Br.CS(=O)(=O)O.O`, the Activity result in the data set with Hepatocyte and with Salmonella typhimurium was “Non-Toxic” in each case. In data set [1], the outcome was inactive. Besides, the clearance in data set [2] is 46.4 mL/min/kg.

The values above are taken from ChEMBL document CHEMBL4007422 (J Med Chem, 2017).
